Among the data in ChEMBL document CHEMBL1151230, “Cytotoxic triterpenoids from Acridocarpus vivy from the Madagascar rain forest” (J Nat Prod, 2004) are IC50 values, retold here.

Converted amounts (≈) assume the structure as drawn. Where only a bound is given, the exact number is not on record here.

The test deals with A2780. Kind of test: Cytotoxicity against human A2780 cells. The class given is functional, cell-based. A digest of the protocol:
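Growth inhibition of the human ovarian cancer line A2780. IC50 is the concentration giving 50% inhibition of growth, reported in µg/mL. Actinomycin D served as positive control. Run at Virginia Polytechnic Institute following an earlier published procedure.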
With `CC1(C)C=C2[C@H]3CC[C@@H]4[C@@]5(C)CCC(=O)[C@](C)(C=O)[C@@H]5CC[C@@]4(C)[C@]3(C)CC[C@@]2(C(=O)O)CC1`, the IC50 (in general, the concentration needed to halve the response being measured) was determined as 0.7 µg/mL (≈ 1.49 µM). The figure for `CC1(C)C=C2[C@H]3CC[C@@H]4[C@@]5(C)CCC(=O)[C@](C)(CO)[C@@H]5CC[C@@]4(C)[C@]3(C)CC[C@@]2(C(=O)O)CC1` is 15.9 µg/mL (≈ 33.8 µM); for `CC(=O)OC[C@@]1(C)C(=O)CC[C@@]2(C)[C@H]1CC[C@]1(C)[C@@H]2CC[C@@H]2C3=CC(C)(C)CC[C@]3(C(=O)O)CC[C@]21C` it is 11.6 µg/mL (≈ 22.6 µM). As to `CC(=O)O[C@@H]1CC[C@]2(C)[C@H]3CC[C@@H]4C5=CC(C)(C)CC[C@]5(C(=O)O)CC[C@@]4(C)[C@]3(C)CC[C@H]2C1(C)C`, the midpoint of inhibition, the IC50, lay at 15.3 µg/mL (≈ 30.7 µM). In the case of `COc1cc(O)c2c(=O)cc(-c3ccc(O)cc3)oc2c1` [GENKWANIN] it was greater than 20 µg/mL.

`CC1(C)C=C2[C@H]3CC[C@@H]4[C@@]5(C)CCC(=O)C(C)(C)[C@@H]5CC[C@@]4(C)[C@]3(C)CC[C@@]2(C(=O)O)CC1` [MORONIC ACID] gave an IC50 of 13.1 µg/mL (≈ 28.8 µM).

Regarding `CC1(C)CC[C@]2(C(=O)O)CC[C@]3(C)C(=CC[C@@H]4[C@@]5(C)CC[C@H](O)C(C)(C)[C@@H]5CC[C@]43C)[C@@H]2C1` [OLEANOLIC_ACID], the midpoint of inhibition, the IC50, lay at 8 µg/mL (≈ 17.5 µM). The figure for `C[C@H]1[C@H](C)CC[C@]2(C(=O)O)CC[C@]3(C)C(=CC[C@@H]4[C@@]5(C)CC[C@H](O)C(C)(C)[C@@H]5CC[C@]43C)[C@H]12` [URSOLIC ACID] is 9.2 µg/mL (≈ 20.1 µM); for `COc1cc(O)c2c(=O)cc(-c3ccc(O)c(OC)c3)oc2c1` [VELUTIN] it is greater than 20 µg/mL.
